Measurements published in PubChem BioAssay AID623969 (Broad Institute, 2012).
“And” between values parts separate entries of the source, which are not always exact repeats. Identical values can stand only once.

What follows are compounds tested on S. cerevisiae growth in glycerol medium, OD600, 48 h (assay: yeast growth reduction with glycerol carbon source – OD600, powder samples, set 3, dose response (AID 623969)).
Summary of the method: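 Dosing – pinned compound dilution series · Test system – S. cerevisiae yeast on glycerol · Measured by – optical density at 600 nm · Times – 48 h exposure, 30 °C, no shaking · Buffer or medium – CSM medium supplemented with glycerol as carbon source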
`CC1/C=C/C=C\C=C\C=C\C=C\C=C\C=C\C(O[C@H]2OC(C)C(O)C(N)C2O)CC2OC(O)(CC(O)CC(O)C(O)CCC(O)CC(O)CC(=O)OC(C)C(C)C1O)CC(O)C2C(=O)O` (stereo partly drawn) was tested, and the AC50 was 234 nM.
Work on `C/C=C/[C@@H]1[C@H]2C[C@@H](C)CC[C@@H]2C(C)=C[C@H]1C(=O)c1c(O)c(-c2ccc(O)cc2)c[nH]c1=O` yielded an AC50 of 33.5 nM.
In the case of `CCOC(=O)N1C(=O)C2(CCCCC2)N(c2ccc(C)cc2)C1=S`, the AC50 is reported as 15 nM and 13.6 nM.
For `CCOC(=O)N1C(=O)C2(CCCCC2)N(c2ccccc2)C1=S`, the AC50 was 20 nM.
Compound `CCOC(=O)N1C(=O)C2(CCCCC2)N(c2cccc(C)c2)C1=S` has an AC50 of 27.6 nM.
Work on `CCOC(=O)N1C(=O)C2(CCCCC2)N(c2ccc(C#N)cc2)C1=S` yielded an AC50 of 4.81 nM.
In the case of `CCOC(=O)N1C(=O)C2(CCCCC2)N(c2ccc(Cl)cc2)C1=S`, the AC50 is reported as 8.26 nM.
For `CCOC(=O)N1C(=O)C2(CCCCC2)N(c2ccc(F)cc2)C1=S`, the AC50 was 5.61 nM.
